According to ChEMBL document CHEMBL3785002, “Lead optimization of the VU0486321 series of mGlu1 PAMs. Part 3. Engineering plasma stability by discovery and optimization of isoindolinone analogs” (Bioorg Med Chem Lett, 2016):

Assays:
[1] = target: T1, Metabotropic glutamate receptor 1 (Homo sapiens, UniProt Q13255); test: Positive allosteric modulatory activity at human mGlu1 receptor expressed in wild type T-Rex293 cells assessed as increase in glutamate-induced calcium mobilization pre-incubated for 2.5 mins before glutamate stimulation for 1 min; type: functional, cell-based
In short: (§1)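 Tetracycline-inducible human mGlu1 WT T-REx-293 cells were induced overnight with 50 ng/mL tetracycline in dialyzed-FBS medium. Cells were loaded with 1.15 μM Fluo-4 AM in HBSS/20 mM HEPES/2.5 mM probenecid for 45 min at 37 °C. Compounds (half-log series in DMSO) were added for 2.5 min, then an EC20 of glutamate for 1 min. Calcium flux was read on Flexstation; ECmax glutamate served as reference. n=3 in triplicate.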
Target sequence in this assay (Q13255 whole entry): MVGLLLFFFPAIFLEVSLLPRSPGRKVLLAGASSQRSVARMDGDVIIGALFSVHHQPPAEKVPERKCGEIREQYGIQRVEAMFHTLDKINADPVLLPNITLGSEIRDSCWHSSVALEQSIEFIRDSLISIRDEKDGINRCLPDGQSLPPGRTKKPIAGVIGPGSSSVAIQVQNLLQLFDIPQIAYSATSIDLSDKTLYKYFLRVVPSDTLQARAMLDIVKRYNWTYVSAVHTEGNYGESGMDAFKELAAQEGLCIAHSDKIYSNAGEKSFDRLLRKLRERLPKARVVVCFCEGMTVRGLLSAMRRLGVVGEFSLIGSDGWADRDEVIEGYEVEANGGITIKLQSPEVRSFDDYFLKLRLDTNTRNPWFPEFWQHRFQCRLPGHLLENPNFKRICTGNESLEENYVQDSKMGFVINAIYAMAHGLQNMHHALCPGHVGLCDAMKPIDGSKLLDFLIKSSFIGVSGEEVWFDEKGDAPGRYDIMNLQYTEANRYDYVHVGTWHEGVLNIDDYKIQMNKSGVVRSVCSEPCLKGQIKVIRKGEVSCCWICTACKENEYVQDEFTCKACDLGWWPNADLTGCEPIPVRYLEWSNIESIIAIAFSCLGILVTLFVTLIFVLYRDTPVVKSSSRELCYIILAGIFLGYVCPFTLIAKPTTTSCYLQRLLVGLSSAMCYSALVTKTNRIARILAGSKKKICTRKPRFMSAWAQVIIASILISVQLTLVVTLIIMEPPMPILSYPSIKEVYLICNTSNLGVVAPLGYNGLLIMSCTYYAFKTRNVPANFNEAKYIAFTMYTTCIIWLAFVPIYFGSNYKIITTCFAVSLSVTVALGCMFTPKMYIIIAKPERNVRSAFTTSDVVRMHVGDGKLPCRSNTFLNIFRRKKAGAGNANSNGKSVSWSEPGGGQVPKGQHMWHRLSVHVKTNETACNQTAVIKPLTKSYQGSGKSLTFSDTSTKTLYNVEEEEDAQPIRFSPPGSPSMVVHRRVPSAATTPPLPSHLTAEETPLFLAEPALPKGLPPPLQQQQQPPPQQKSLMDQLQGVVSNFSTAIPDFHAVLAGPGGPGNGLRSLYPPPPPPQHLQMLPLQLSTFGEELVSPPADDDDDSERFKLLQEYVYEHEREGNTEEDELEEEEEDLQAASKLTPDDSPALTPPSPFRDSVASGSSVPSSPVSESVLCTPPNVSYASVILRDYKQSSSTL

[2] = target: T1, Metabotropic glutamate receptor 1; test: Positive allosteric modulatory activity at human mGlu1 receptor expressed in wild type T-Rex293 cells assessed as increase in glutamate-induced calcium mobilization pre-incubated for 2.5 mins before glutamate stimulation for 1 min relative to glutamate alone; type: functional, cell-based; in short: as §1
Target sequence in this assay (Q13255 19-1194 limits assumed): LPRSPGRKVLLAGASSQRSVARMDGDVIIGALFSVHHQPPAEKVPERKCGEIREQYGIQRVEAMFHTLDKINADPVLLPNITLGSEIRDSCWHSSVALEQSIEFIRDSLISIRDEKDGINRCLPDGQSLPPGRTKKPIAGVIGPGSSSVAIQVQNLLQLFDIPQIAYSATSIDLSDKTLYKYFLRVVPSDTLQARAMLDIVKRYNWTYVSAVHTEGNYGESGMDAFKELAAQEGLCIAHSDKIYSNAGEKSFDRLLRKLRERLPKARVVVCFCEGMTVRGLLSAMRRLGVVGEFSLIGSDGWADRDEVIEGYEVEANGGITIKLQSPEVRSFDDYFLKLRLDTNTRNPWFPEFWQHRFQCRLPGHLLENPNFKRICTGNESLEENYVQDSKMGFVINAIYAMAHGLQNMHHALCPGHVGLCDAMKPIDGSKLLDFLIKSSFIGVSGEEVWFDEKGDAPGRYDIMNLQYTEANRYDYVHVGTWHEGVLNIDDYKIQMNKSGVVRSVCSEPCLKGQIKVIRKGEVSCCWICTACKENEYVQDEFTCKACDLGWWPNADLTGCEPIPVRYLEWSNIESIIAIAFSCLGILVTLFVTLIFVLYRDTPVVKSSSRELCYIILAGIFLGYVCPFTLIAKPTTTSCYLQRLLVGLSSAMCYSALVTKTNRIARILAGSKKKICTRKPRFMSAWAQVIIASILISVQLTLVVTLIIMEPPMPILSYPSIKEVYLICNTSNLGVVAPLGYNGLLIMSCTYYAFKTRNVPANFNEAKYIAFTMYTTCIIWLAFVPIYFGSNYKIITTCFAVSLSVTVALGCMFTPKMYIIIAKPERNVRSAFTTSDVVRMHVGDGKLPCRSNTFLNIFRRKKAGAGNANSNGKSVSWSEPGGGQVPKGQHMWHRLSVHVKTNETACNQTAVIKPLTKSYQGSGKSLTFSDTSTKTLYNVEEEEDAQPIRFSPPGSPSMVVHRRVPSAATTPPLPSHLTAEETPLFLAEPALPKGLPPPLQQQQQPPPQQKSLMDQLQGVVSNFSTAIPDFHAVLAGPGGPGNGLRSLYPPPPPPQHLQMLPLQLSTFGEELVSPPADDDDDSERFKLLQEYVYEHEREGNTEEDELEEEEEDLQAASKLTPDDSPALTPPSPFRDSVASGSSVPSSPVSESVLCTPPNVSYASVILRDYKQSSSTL

T-Rex 293 = test: Selectivity ratio of EC50 for human mGlu4 receptor expressed in wild type T-Rex 293 cells to EC50 for human mGlu1 receptor expressed in wild type T-Rex 293 cells; type: cell-based; conditions: T-Rex293
[3] = Fraction unbound in human plasma; type: ADME, cell-free
[4] = Fraction unbound in rat plasma; type: ADME, cell-free
Liver microsome [5] = test: Stability in rat liver microsomes; type: ADME
Liver microsome [6] = test: Stability in human liver microsomes; type: ADME
Rattus norvegicus [7] = species on record: Rattus norvegicus; test: Volume of distribution in rat; type: ADME, organism-based; conditions: in vivo
Rattus norvegicus [8] = species on record: Rattus norvegicus; test: Half life in rat; type: ADME, organism-based; conditions: in vivo
[9] = Plasma protein binding in human; type: ADME, cell-free
[10] = Protein binding in rat brain; type: ADME, tissue-based; conditions: read-out: PB
Cytochrome P450 3A4 = Cytochrome P450 3A4 (Homo sapiens, UniProt P08684); test: Inhibition of […] (unknown origin); type: ADME
Cytochrome P450 3A4, sequence (P08684 whole entry): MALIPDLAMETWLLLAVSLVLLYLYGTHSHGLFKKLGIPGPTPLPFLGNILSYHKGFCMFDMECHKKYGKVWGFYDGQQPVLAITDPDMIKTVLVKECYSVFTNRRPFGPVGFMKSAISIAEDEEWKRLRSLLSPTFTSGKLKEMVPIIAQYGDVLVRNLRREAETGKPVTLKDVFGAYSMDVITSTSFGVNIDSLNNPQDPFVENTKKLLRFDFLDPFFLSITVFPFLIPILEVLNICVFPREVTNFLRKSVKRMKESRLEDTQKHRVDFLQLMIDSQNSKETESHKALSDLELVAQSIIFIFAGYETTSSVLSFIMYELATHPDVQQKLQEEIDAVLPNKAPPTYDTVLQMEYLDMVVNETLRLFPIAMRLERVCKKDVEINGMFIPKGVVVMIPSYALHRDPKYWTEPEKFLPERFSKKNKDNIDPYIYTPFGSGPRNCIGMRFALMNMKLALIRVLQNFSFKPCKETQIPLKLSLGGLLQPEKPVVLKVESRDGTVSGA

Cytochrome P450 1A2 = target: T2, Cytochrome P450 1A2 (Homo sapiens, UniProt P05177); test: Inhibition of CYP1A2 (unknown origin); type: ADME
T2 sequence (P05177 whole entry): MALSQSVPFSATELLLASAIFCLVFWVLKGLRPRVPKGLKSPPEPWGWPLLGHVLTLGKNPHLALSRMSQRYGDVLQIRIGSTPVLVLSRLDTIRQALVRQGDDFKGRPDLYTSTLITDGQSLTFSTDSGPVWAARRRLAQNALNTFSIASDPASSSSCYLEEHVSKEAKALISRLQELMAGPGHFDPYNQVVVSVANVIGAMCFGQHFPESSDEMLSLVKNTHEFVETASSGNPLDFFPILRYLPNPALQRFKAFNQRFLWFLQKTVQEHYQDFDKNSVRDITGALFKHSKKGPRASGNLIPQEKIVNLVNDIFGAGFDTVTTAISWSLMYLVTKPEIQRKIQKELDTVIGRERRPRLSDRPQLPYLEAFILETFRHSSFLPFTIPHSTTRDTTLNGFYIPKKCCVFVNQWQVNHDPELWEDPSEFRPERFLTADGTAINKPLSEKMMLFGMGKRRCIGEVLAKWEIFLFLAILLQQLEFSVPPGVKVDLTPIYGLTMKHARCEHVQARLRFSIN

Cytochrome P450 2C9 = Cytochrome P450 2C9 (Homo sapiens, UniProt P11712); test: Inhibition of CYP2C9 (unknown origin); type: ADME
Cytochrome P450 2C9, sequence (P11712 whole entry): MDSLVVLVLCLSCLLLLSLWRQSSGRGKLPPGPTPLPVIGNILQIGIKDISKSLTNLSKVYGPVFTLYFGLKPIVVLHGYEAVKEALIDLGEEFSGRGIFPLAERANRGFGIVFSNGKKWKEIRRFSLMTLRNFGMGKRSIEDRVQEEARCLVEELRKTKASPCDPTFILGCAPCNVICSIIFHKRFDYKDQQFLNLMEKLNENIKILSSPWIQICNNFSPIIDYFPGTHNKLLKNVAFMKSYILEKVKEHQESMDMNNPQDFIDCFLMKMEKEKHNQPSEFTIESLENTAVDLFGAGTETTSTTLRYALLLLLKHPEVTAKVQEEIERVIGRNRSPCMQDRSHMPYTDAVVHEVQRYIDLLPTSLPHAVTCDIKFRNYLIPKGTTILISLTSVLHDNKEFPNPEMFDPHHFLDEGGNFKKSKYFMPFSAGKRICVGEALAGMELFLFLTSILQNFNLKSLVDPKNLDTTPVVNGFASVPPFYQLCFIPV

Cytochrome P450 2D6 = Cytochrome P450 2D6 (Homo sapiens, UniProt P10635); test: Inhibition of CYP2D6 (unknown origin); type: ADME
Cytochrome P450 2D6, sequence (P10635 whole entry): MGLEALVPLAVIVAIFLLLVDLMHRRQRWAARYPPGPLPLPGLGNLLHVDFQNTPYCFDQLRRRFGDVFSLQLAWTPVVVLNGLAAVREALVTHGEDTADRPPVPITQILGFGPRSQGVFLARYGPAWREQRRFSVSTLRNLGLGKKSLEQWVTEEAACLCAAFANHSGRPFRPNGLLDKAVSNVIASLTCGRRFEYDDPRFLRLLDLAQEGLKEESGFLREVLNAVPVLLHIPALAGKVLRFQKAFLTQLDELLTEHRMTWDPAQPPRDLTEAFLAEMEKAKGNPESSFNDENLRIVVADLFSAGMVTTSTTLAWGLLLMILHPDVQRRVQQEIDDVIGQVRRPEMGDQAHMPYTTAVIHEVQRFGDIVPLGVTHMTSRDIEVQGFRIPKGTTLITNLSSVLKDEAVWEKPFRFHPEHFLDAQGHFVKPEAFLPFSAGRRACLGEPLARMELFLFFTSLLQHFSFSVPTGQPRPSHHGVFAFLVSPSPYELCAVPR

[11] = target: Metabotropic glutamate receptor 4 (Homo sapiens, UniProt Q14833); test: Positive allosteric modulatory activity at human mGlu4 receptor expressed in wild type T-Rex293 cells assessed as increase in glutamate-induced calcium mobilization pre-incubated for 2.5 mins before glutamate stimulation for 1 min; type: functional, cell-based
Metabotropic glutamate receptor 4, sequence (Q14833 whole entry): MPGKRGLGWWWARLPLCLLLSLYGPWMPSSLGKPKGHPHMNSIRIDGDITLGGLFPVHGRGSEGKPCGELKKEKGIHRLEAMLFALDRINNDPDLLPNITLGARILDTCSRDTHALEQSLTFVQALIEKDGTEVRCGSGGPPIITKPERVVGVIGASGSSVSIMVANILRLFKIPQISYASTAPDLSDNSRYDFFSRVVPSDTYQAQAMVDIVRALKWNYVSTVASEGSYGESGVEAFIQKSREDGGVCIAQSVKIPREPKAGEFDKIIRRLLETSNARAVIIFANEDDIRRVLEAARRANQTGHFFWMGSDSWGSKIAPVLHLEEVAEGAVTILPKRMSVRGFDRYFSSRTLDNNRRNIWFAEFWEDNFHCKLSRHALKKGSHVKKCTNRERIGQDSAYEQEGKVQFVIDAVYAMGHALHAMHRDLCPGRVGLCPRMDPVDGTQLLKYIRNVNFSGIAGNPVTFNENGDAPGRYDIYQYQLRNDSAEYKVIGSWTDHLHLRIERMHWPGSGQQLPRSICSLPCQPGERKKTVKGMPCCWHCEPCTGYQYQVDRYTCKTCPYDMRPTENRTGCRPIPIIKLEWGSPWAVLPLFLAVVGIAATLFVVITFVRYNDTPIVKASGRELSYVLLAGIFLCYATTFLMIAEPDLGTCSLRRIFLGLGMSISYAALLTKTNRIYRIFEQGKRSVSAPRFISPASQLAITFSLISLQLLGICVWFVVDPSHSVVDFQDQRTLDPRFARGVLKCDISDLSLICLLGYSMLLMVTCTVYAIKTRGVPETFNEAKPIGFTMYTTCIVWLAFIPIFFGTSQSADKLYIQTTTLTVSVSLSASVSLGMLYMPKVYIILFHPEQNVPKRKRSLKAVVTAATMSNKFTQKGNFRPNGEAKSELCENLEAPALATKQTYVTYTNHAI

[12] = Ratio of drug level in brain to plasma in rat; type: ADME
Plasma [13] = test: Drug uptake in rat plasma; type: ADME
Brain = test: Drug uptake in rat brain; type: ADME, tissue-based; conditions: in vivo
[14] = Mean residence time in rat; type: ADME, organism-based; conditions: in vivo
[15] = Intrinsic clearance in human; type: ADME, organism-based; conditions: in vivo
[16] = Intrinsic clearance in rat; type: ADME, organism-based; conditions: in vivo
Plasma [17] = test: Stability in rat plasma; type: ADME, cell-free
Plasma [18] = test: Stability in human plasma; type: ADME, cell-free

Row | Compound | EC50 ([1]; read-out: EC50) [µM] | %max [2] [%] | also measured
1 | Cc1ccoc1C(=O)Nc1ccc(N2C(=O)c3ccccc3C2=O)cc1F |  |  | Ratio EC50 (T-Rex 293): > 793
2 | Cc1ccoc1C(=O)Nc1ccc(N2C(=O)Cc3ccccc3CC2=O)c(Cl)c1 | 3.5 | 95 | EC50 ([1]; read-out: pEC50 (converted)): 3.63 µM
3 | Cc1ccoc1C(=O)Nc1ccc(N2Cc3cccc(Cl)c3C2=O)cc1F | > 10 |  | 
4 | Cc1ccoc1C(=O)Nc1ccc(N2CCOc3ccccc32)c(Cl)c1 | 3.62 | 99 | 
5 | Cc1ccoc1C(=O)Nc1ccc(N2Cc3cccnc3C2)c(Cl)c1 | 9.55 | 78 | 
6 | Cc1ccoc1C(=O)Nc1ccc(NC(=O)c2ccccc2C(=O)O)c(Cl)c1 | 0.93 | 108 | 
7 | Cc1ccoc1C(=O)Nc1ccc(N2C(=O)[C@@H]3CCCC[C@H]3C2=O)c(Cl)c1 (relative stereo) | > 10 |  | 
8 | Cc1ccoc1C(=O)Nc1ccc(N2CCc3ccccc32)c(Cl)c1 | 5.71 | 82 | 
9 | Cc1ccoc1C(=O)Nc1ccc(N2CCc3ccccc3C2)c(Cl)c1 | 2.47 | 107 | EC50 ([1]; read-out: pEC50 (converted)): 1.32 µM
10 | Cc1ccoc1C(=O)Nc1ccc(N2Cc3c(C#N)cccc3C2=O)c(Cl)c1 | 2.09 | 107 | EC50 ([1]; read-out: pEC50 (converted)): 2.14 µM; fraction unbound [3]: < 0.01; fraction unbound [4]: < 0.01
11 | Cc1ccc2c(c1)C(=O)N(c1ccc(NC(=O)c3occc3C)c(F)c1)C2=O | 0.0257 | 70 | Ratio EC50 (T-Rex 293): > 450
12 | Cc1ccoc1C(=O)Nc1ccc(N2Cc3ccccc3C2=O)cc1F | > 10 |  | 
13 | Cc1ccoc1C(=O)Nc1ccc(N2Cc3c(Cl)cccc3C2=O)c(Cl)c1 | 0.211 | 88 | Stability (Liver microsome [5]): Stable; Stability (Liver microsome [6]): Stable; Vd (Rattus norvegicus [7]): 3.36 L/kg; t1/2 (Rattus norvegicus [8]): 1.55 h; PPB [9]: > 99%; fraction unbound [10]: < 0.01; fraction unbound [3]: < 0.01; IC50 (Cytochrome P450 3A4): > 30 µM; IC50 (Cytochrome P450 1A2): > 30 µM; IC50 (Cytochrome P450 2C9): > 30 µM; IC50 (Cytochrome P450 2D6): > 30 µM; EC50 [11]: > 10 µM; BPR [12]: 1.36; Cp/dose (Plasma [13]): 193 nM; Druguptake/dose (Brain): 269 nM; MRT [14]: 5.03 h
14 | Cc1ccoc1C(=O)Nc1ccc(N2C(=O)[C@H]3CCCC[C@H]3C2=O)c(Cl)c1 | > 10 |  | 
15 | Cc1ccoc1C(=O)Nc1ccc(N2Cc3nccnc3C2=O)c(Cl)c1 | > 10 |  | fraction unbound [3]: < 0.01; fraction unbound [4]: < 0.01
16 | Cc1ccoc1C(=O)Nc1ccc(N2C(=O)c3cccc(F)c3C2=O)c(Cl)c1 |  |  | Ratio EC50 (T-Rex 293): 35
17 | Cc1ccoc1C(=O)Nc1ccc(N2C(=O)CCc3ccccc32)c(Cl)c1 | 1.29 | 107 | EC50 ([1]; read-out: pEC50 (converted)): 1.32 µM; Stability (Plasma [17]): Stable; Stability (Plasma [18]): Stable
18 | Cc1ccoc1C(=O)Nc1ccc(N2Cc3ccccc3C2)c(Cl)c1 | 1.76 | 95 | 
19 | Cc1ccoc1C(=O)Nc1ccc(N2Cc3cccc(Cl)c3C2=O)c(Cl)c1Cl | 6.52 | 81 | EC50 ([1]; read-out: pEC50 (converted)): 6.61 µM
20 | COc1cccc2c1CN(c1ccc(NC(=O)c3occc3C)cc1Cl)C2=O | > 10 |  | fraction unbound [3]: < 0.01; fraction unbound [4]: < 0.01
21 | Cc1ccoc1C(=O)Nc1ccc(N2Cc3c(Cl)cccc3C2=O)cc1 | 0.245 | 99 | 
22 | O=C(Nc1ccc(N2C(=O)c3cccc(Cl)c3C2=O)c(Cl)c1)c1ncccc1Cl |  |  | EC50 [11]: > 10 µM
23 | Cc1ccoc1C(=O)Nc1ccc(N2Cc3c(Cl)cccc3C2=O)cc1F | 1.26 | 86 | 
24 | Cc1ccoc1C(=O)Nc1ccc(N2Cc3c(Cl)cccc3C2=O)c(Cl)c1Cl | > 10 |  | 
25 | Cc1ccoc1C(=O)Nc1ccc(N2C(=O)c3ccccc3C2(C)C)c(Cl)c1 | 6.93 | 76 | EC50 ([1]; read-out: pEC50 (converted)): 7.08 µM; fraction unbound [3]: < 0.01; fraction unbound [4]: < 0.01
26 | Cc1ccoc1C(=O)Nc1ccc(N2Cc3c(cccc3C(F)(F)F)C2=O)c(Cl)c1 | 1.13 | 105 | fraction unbound [3]: < 0.01; fraction unbound [4]: < 0.01
27 | Cc1ccoc1C(=O)Nc1ccc(NC(=O)c2ccccc2)c(Cl)c1 | > 10 |  | 
28 | Cc1ccoc1C(=O)Nc1ccc(N2CCOc3ncccc32)c(Cl)c1 | 2.61 | 93 | 
29 | Cc1ccoc1C(=O)Nc1ccc(N2Cc3cccc(Cl)c3C2=O)cc1 | 0.353 | 101 | 

Now from value to compound, other results behind:

Row | EC50 ([1]; read-out: EC50) [µM] | %max [2] [%] | Compound | also measured
30 | 0.781 | 94 | Cc1ccoc1C(=O)Nc1ccc(N2CCc3ccccc3C2=O)c(Cl)c1 | 
31 | > 10 | 33 | Cc1scnc1C(=O)Nc1ccc(N2Cc3ccccc3C2=O)c(Cl)c1 | 
32 | > 10 |  | O=C(Nc1ccc(N2Cc3ccccc3C2=O)c(Cl)c1)c1ncccc1Cl | 
33 | 1.27 | 93 | O=C(Nc1ccc(N2Cc3c(Cl)cccc3C2=O)c(Cl)c1)c1ncccc1Cl | 
34 | 0.391 | 99 | Cc1ccoc1C(=O)Nc1ccc(N2Cc3c(Br)cccc3C2=O)c(Cl)c1 | fraction unbound [3]: < 0.01; fraction unbound [4]: < 0.01
35 | > 10 | 78 | Cc1cccnc1C(=O)Nc1ccc(N2Cc3cccc(Cl)c3C2=O)c(Cl)c1 | 
36 | > 10 | 58 | Cc1ccoc1C(=O)Nc1ccc(N2Cc3cc(Cl)ccc3C2=O)c(Cl)c1 | fraction unbound [3]: < 0.01; fraction unbound [4]: < 0.01
37 | > 10 |  | Cc1ccoc1C(=O)Nc1ccc(N2Cc3ncccc3C2=O)c(Cl)c1 | fraction unbound [3]: < 0.01; fraction unbound [4]: < 0.01
38 | > 10 |  | Cc1cccnc1C(=O)Nc1ccc(N2Cc3ccccc3C2=O)c(Cl)c1 | 
39 | 1.07 | 89 | Cc1ccoc1C(=O)Nc1ccc(N2Cc3c(C)cccc3C2=O)c(Cl)c1 | EC50 ([1]; read-out: pEC50 (converted)): 1.1 µM; fraction unbound [3]: < 0.01; fraction unbound [4]: < 0.01
40 | 0.242 | 105 | Cc1ccoc1C(=O)Nc1ccc(N2C(=O)Cc3ccccc3C2=O)c(Cl)c1 | EC50 ([1]; read-out: pEC50 (converted)): 0.224 µM; CLhep predicted [15]: 13.5 mL/min/kg; CLhep predicted [16]: 54 mL/min/kg; Stability (Plasma [17]): Unstable; Stability (Plasma [18]): Unstable; inhibition (INH) (Cytochrome P450 3A4; human): Not Active; inhibition (INH) (Cytochrome P450 1A2; human): Not Active; inhibition (INH) (Cytochrome P450 2C9; human): Not Active; inhibition (INH) (Cytochrome P450 2D6; human): Not Active
41 | 4.69 | 69 | Cc1scnc1C(=O)Nc1ccc(N2Cc3cccc(Cl)c3C2=O)c(Cl)c1 | EC50 ([1]; read-out: pEC50 (converted)): 4.79 µM
42 | > 10 |  | Cc1ccoc1C(=O)Nc1ccc(N2Cc3ccccc3C2=O)c(Cl)c1Cl | 
43 | > 10 | 51 | O=C(Nc1ccc(N2Cc3cccc(Cl)c3C2=O)c(Cl)c1)c1ncccc1Cl | 
44 | 0.878 | 82 | Cc1ccoc1C(=O)Nc1ccc(N2Cc3c(F)cccc3C2=O)c(Cl)c1 | EC50 ([1]; read-out: pEC50 (converted)): 0.891 µM; fraction unbound [3]: < 0.01; fraction unbound [4]: < 0.01
45 | 3.72 | 91 | Cc1ccoc1C(=O)Nc1ccc(N2Cc3ccccc3C2=O)c(Cl)c1 | Stability (Liver microsome [5]): Stable; Stability (Liver microsome [6]): Stable
46 | 1.56 | 94 | Cc1ccoc1C(=O)Nc1ccc(N2Cc3ccccc3C2=O)cc1 | 
47 | 1.36 | 97 | Cc1cccnc1C(=O)Nc1ccc(N2Cc3c(Cl)cccc3C2=O)c(Cl)c1 | EC50 ([1]; read-out: pEC50 (converted)): 1.45 µM
48 | 0.954 | 66 | Cc1scnc1C(=O)Nc1ccc(N2Cc3c(Cl)cccc3C2=O)c(Cl)c1 | 
49 | > 10 |  | Cc1ccoc1C(=O)Nc1ccc(N2C(=O)Cc3ccccc32)c(Cl)c1 | 
50 | > 10 |  | Cc1ccoc1C(=O)Nc1ccc(N2Cc3cccnc3C2=O)c(Cl)c1 | fraction unbound [3]: < 0.01; fraction unbound [4]: < 0.01
51 | 0.484 | 108 | Cc1ccoc1C(=O)Nc1ccc(N2Cc3cccc(Cl)c3C2=O)c(Cl)c1 | fraction unbound [3]: < 0.01; fraction unbound [4]: < 0.01
